This is an account of results in ChEMBL document CHEMBL1153469, “Antimicrobial and immunomodulatory properties of prenylated xanthones from twigs of Garcinia staudtii” (Bioorg Med Chem, 2009).

Series [1] relates to PBMC. The series is described as follows: Immunomodulatory activity in human PBMC assessed as inhibition of phytohemagglutinin-induced T-cell proliferation at 12.5 ug/mL after 72 hrs by [3H]thymidine incorporation assay. The format is functional. The gist of the method: (§1)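 PBMCs were isolated from heparinized venous blood of a healthy adult donor by Ficoll–Hypaque gradient. Cells at 5 × 10^5 cells/mL were stimulated with PHA 5 µg/mL, with compounds at 3.1–100 µg/mL final, in triplicate. Incubation was 72 h at 37 °C in 5% CO2, then a 0.5 µCi/well [3H]thymidine pulse for 18 h further. Incorporation was counted by liquid scintillation as mean CPM.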
(In general: Dividing cells build labelled thymidine or BrdU into new DNA.)

Series [2] deals with Neutrophil. Nature of the series: Immunomodulatory activity in polymorphoneutrophils assessed as suppression of phagocytosis activity 30 mins by luminol-enhanced chemiluminescence assay. The format is functional, cell-based. The method, boiled down: (§2)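 Luminol-enhanced chemiluminescence was run on neutrophils (1 × 10^7) or monocytes (1 × 10^6) in HBSS with Ca/Mg. Cells were preincubated 30 min with compound (3.1–50 µg/mL), then zymosan (20 mg/mL stock) and luminol (7 × 10^-5 M stock) were added, to 0.2 mL final. HBSS alone served as control. Fifty luminometer scans were taken at 30 s intervals, with readings expressed relative to untreated control.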

Series [3] is described as follows: Immunomodulatory activity in MNC assessed as suppression of phagocytosis activity after 30 mins by luminol-enhanced chemiluminescence assay. The format is functional. The method, boiled down:
as §2

Series [4] is described as follows: Cytotoxicity against MDBK cells at 50 ug/mL after 72 hrs by MTT assay. The format is cell-based, Bos taurus. The note with it: cattle. The method, boiled down:
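MDBK adherent cells at 2 × 10^5 cells/mL were exposed to serial compound dilutions (0.195–50 µg/mL), with viability examined after 72 h. MTT (2 mg/mL) was added for 2–3 h at 37 °C. Cells were washed with PBS and the formazan dissolved in DMSO, with 15 min agitation at 37 °C. Absorbance was read at 540 nm, and viability was taken as the OD ratio to control.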

Series [5] can be described thus: Cytotoxicity against MNC at 3.1 to 50 ug/mL.
The nature of series [6]: Cytotoxicity against polymorphoneutrophils at 3.1 to 50 ug/mL. The format is cell-based. Particulars: neutrophil.
For series [7], the system named is PBMC. Nature of the series: Immunomodulatory activity in human PBMC assessed as phytohemagglutinin-stimulated IL2 release at 0.5 to 16 ug/mL after 18 hrs by ELISA. The format is functional. The method, boiled down:
(§3)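 Donor PBMCs were Ficoll-isolated and cultured in RPMI-1640 with 10% AB human serum, at 10^5 cells/well, with or without PHA 1.25 µg/mL. Compounds were tested at 16, 4, 1 and 0.5 µg/mL for 18 h at 37 °C in 5% CO2. Supernatants were cleared by 1000g centrifugation at 4 °C. IL-2, IL-4 and IFN-γ were measured by ELISA kit.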

The test system of series [8] is PBMC. Nature of the series: Immunomodulatory activity in human PBMC assessed as phytohemagglutinin-stimulated IL4 release at 0.5 to 16 ug/mL after 18 hrs by ELISA. Type of series: functional. The gist of the method:
as §3

Series [9] relates to PBMC. The series is described as follows: Immunomodulatory activity in human PBMC assessed as phytohemagglutinin-stimulated IFN-gamma release at 0.5 to 16 ug/mL after 18 hrs by ELISA. The format is functional. The gist of the method:
as §3

Series [10] concerns PBMC. Nature of the series: Immunomodulatory activity in human PBMC assessed as inhibition of phytohemagglutinin-stimulated IL2 release at 0.5 ug/mL after 18 hrs by ELISA. Type of series: functional. The gist of the method: as §3
Series [11] relates to PBMC. Nature of the series: Immunomodulatory activity in human PBMC assessed as inhibition of phytohemagglutinin-stimulated IFN-gamma release at 0.5 ug/mL after 18 hrs by ELISA. Type of series: functional. The method, boiled down:
as §3
For orientation: In an ELISA, binding on a coated surface is turned into a signal by an enzyme label.

The subject of series [12] is PBMC. The series is described as follows: Immunomodulatory activity in human PBMC assessed as inhibition of phytohemagglutinin-stimulated IL4 release at 1 ug/mL after 18 hrs. The format is functional. The gist of the method: as §3
Series [13] relates to Neutrophil. Nature of the series: Immunomodulatory activity in polymorphoneutrophils assessed as inhibition of fMLP-induced cellular chemotaxis at 2.5 to 25 ug/mL after 1 hr using hematoxylin staining by light microscopy. The format is functional. The gist of the method:
(§4)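 PMN chemotaxis was measured in a modified Boyden chamber. fMLP (10^-8 M) was placed in the lower well, separated by a cellulose filter (2 µm pores). 5 × 10^4 cells in HBSS with Ca/Mg went in the upper well, with compounds at 2.5, 5 or 25 µg/mL, in duplicate. The DMSO:HBSS (1:1) buffer served as control. After 60 min at 37 °C in CO2, cells in the filter were hematoxylin-stained and migration distance was measured in five random fields.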

The subject of series [14] is PBMC. Nature of the series: Immunomodulatory activity in human PBMC assessed as inhibition of phytohemagglutinin-stimulated IL2 release after 18 hrs by ELISA. Type of series: functional, cell-based. The method, boiled down: as §3
Series [15] relates to PBMC. The series is described as follows: Immunomodulatory activity in human PBMC assessed as inhibition of phytohemagglutinin-stimulated IL4 release after 18 hrs by ELISA. Type of series: functional, cell-based. The method, boiled down: as §3
In series [16] the test system is PBMC. Nature of the series: Immunomodulatory activity in human PBMC assessed as inhibition of phytohemagglutinin-stimulated IFN-gamma release after 18 hrs by ELISA. Type of series: functional, cell-based. The gist of the method: as §3
Series [17] concerns PBMC. Nature of the series: cells. Particulars: Homo sapiens.
The nature of series [18]: Immunomodulatory activity in MNC assessed as suppression of phagocytosis activity at 3.1 ug/mL after 30 mins by luminol-enhanced chemiluminescence assay.
In series [19] the test system is Neutrophil. The series is described as follows: Immunomodulatory activity in polymorphoneutrophils assessed as suppression of phagocytosis activity at 3.1 ug/mL after 30 mins by luminol-enhanced chemiluminescence assay.
Series [20] in a line: Immunomodulatory activity in MNC assessed as inhibition of reactive oxygen species release at 25 ug/mL after 30 mins by luminol-enhanced chemiluminescence assay. Details: scale not given: the % may be the effect or the level left. The format is functional. The gist of the method: as §2
Series [21] in a line: Immunomodulatory activity in MNC assessed as stimulation of reactive oxygen species release at 3.1 ug/mL after 30 mins by luminol-enhanced chemiluminescence assay. Type of series: functional. The gist of the method:
as §2

The nature of series [22]: Immunomodulatory activity in MNC assessed as inhibition of reactive oxygen species release at 50 ug/mL after 30 mins by luminol-enhanced chemiluminescence assay. Type of series: functional. Set-up: scale not given: the % may be the effect or the level left. The method, boiled down:
as §2

For series [23], the system named is PBMC. Nature of the series: Immunomodulatory activity in human PBMC assessed as inhibition of phytohemagglutinin-induced T-cell proliferation at 3.1 ug/mL after 72 hrs by [3H]thymidine incorporation assay. The format is functional. The method, boiled down: as §1
For series [24], the system named is PBMC. Nature of the series: Immunomodulatory activity in human PBMC assessed as inhibition of phytohemagglutinin-induced T-cell proliferation at 6.125 ug/mL after 72 hrs by [3H]thymidine incorporation assay. Type of series: functional. The gist of the method: as §1
For series [25], the system named is Neutrophil. Nature of the series: Immunomodulatory activity in polymorphoneutrophils assessed as inhibition of fMLP-induced cellular chemotaxis at 25 ug/mL after 1 hr using hematoxylin staining by light microscopy. Type of series: functional. The method, boiled down: as §4
Series [26] relates to Neutrophil. Nature of the series: Immunomodulatory activity in polymorphoneutrophils assessed as inhibition of fMLP-induced cellular chemotaxis at 2.5 ug/mL pre-incubated 1 hr before fMLP challenge measured after 1 hr using hematoxylin staining by light microscopy. The format is functional. The method, boiled down:
as §4

For series [27], the system named is Neutrophil. Nature of the series: Immunomodulatory activity in polymorphoneutrophils assessed as inhibition of fMLP-induced cellular chemotaxis at 5 ug/mL pre-incubated 1 hr before fMLP challenge measured after 1 hr using hematoxylin staining by light microscopy. The format is functional. The gist of the method: as §4

Converted amounts (≈) assume the structure as drawn.

In general, inhibition refers to the relative decrease from the control value, in per cent. For orientation: IC50 means the concentration needed to halve the response being measured. As for `CC(C)=CCc1c(O)c(CC=C(C)C)c2oc3c(O)cc(O)cc3c(=O)c2c1O` [STAUDTIIXANTHONE A], the inhibition at 12.5 µg/mL in the series on PBMC [1] was determined as 94.3%. Besides, the Activity result is “Dose-dependent effect” in the series on Neutrophil [2]; “Dose-dependent effect” in series [3]; “Non-toxic” in [4]; “Non-toxic” in series [5]; “Non-toxic” in [6]; 528.5 pg/mL with PBMC [7]. The Activity is 120.5 pg/mL with PBMC [8], 4033.7 pg/mL in the series on PBMC [9], 73% in [18] and 73% with Neutrophil [19]. The inhibition at 0.5 µg/mL with PBMC [10] was determined as 68.2%; in the series on PBMC [11], 62.5%. Further, the inhibition at 1 µg/mL in the series with PBMC [12] is 88.1%. The “inhibition (INH)” value in the series on Neutrophil [13] amounted to 27%. Further, the inhibition result in the series on PBMC [14], in the series with PBMC [15] and in the series with PBMC [16] was “Dose-dependent effect” in each case. This compound yielded an IC50 in the series on PBMC [17] of 6.2 µg/mL (≈ 15.6 µM).
For `CC(C)=CCc1c2c(c(O)c3c(=O)c4cc(O)cc(O)c4oc13)C=CC(C)(C)O2` [STAUDTIIXANTHONE B], the inhibition at 12.5 µg/mL in the series with PBMC [1] is 97.1%. The Activity entry in the series on Neutrophil [2] was “Dose-dependent effect”; in series [3], “Dose-dependent effect”; in series [4] it was “Non-toxic”; in series [5], “Non-toxic”; in series [6], “Non-toxic”; in the series with PBMC [7], 528.5 pg/mL. Also, the Activity came to 120.5 pg/mL in the series on PBMC [8] and 4033.7 pg/mL in the series on PBMC [9]. The “inhibition (INH)” value in the series on Neutrophil [13] is 27%. Also, the inhibition result in the series on PBMC [14], in the series with PBMC [15] and with PBMC [16] was “Dose-dependent effect” throughout. The compound also returned an IC50 in the series on PBMC [17] of 6.4 µg/mL (≈ 16.2 µM).
On to `COc1cc2oc3c4c(cc(O)c3c(=O)c2c2c1OC(C)(C)CC2)OC(C)(C)CC4` [STAUDTIIXANTHONE D], for which the Activity was 59% in series [20]; 24% in [21]; 70% in [22]; “Dose-dependent effect” in the series with Neutrophil [2]; “Dose-dependent effect” in series [3]; “Non-toxic” in [4]. Further, the Activity result in [5] is “Non-toxic”; in series [6], “Non-toxic”; with PBMC [7], 528.5 pg/mL; with PBMC [8], 120.5 pg/mL; in the series with PBMC [9], 4033.7 pg/mL. For the same compound, the inhibition at 3.1 µg/mL with PBMC [23] was 44.9%. The inhibition at 6.125 µg/mL in the series on PBMC [24] worked out at 70.4%. In addition, in the series with Neutrophil [13], the “inhibition (INH)” value was found to be 27%. The same compound had an IC50 in the series with PBMC [17] of 3.7 µg/mL (≈ 9.01 µM).
For the compound `CC(C)=CCc1c2c(c3oc4c(O)cc(O)cc4c(=O)c3c1O)C=CC(C)(C)O2` [STAUDTIIXANTHONE C], the Activity result in the series with Neutrophil [2] was “Dose-dependent effect”; in [3], “Dose-dependent effect”; in series [4] it was “Non-toxic”; in [5], “Non-toxic”; in [6] it was “Non-toxic”; in the series with PBMC [7], 528.5 pg/mL. In addition, the Activity came out at 120.5 pg/mL in the series with PBMC [8] and 4033.7 pg/mL in the series with PBMC [9]. Besides, in the series on Neutrophil [13], the “inhibition (INH)” value came to 27%. Besides, in the series on Neutrophil [25], the inhibition at 25 µg/mL was found to be 46%. Besides, the inhibition at 2.5 µg/mL in the series on Neutrophil [26] worked out at 36.4%. Besides, in the series with Neutrophil [27], the inhibition at 5 µg/mL amounted to 42.2%. In addition, the inhibition entry with PBMC [14], with PBMC [15] and in the series on PBMC [16] was “Dose-dependent effect” in each case. For the same compound, the IC50 in the series with PBMC [17] amounted to 12.7 µg/mL (≈ 32.2 µM).
